In ChEMBL document CHEMBL1127494, “New hexahydroxybiphenyl derivatives as inhibitors of protein kinase C” (J Med Chem, 1994):
pIC50: −log10 of the molar value. “And” between values parts separate entries of the source, which are not always exact repeats. Equal values may be shown once.

Tests used:
[1] = biological target: Protein kinase C (PKC); test: Displacement of [3H]PDBU from protein kinase C; assay type: protein assay, Rattus norvegicus
[2] = biological target: Protein kinase C (PKC); test: Inhibitory activity against protein kinase C of rat brain
Procedure, shortened: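 PKC purified from rat brain. The read-out was 32P transfer from 30 μM [γ-32P]ATP to histone IIIS (200 μg/mL) in 20 mM Hepes pH 7.5 with phosphatidylserine, 10 mM MgCl2, 100 μM CaCl2 and 47.5 μM EGTA, run 10 min at 30 °C. Reactions were TCA-precipitated, filtered and scintillation-counted. Lipid-independent activity was subtracted, and test levels were 4, 43 and 218 μM.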

[3] = Inhibition of c-AMP dependent kinase (PKA) catalytic subunit; set-up: species or system Bos taurus
[4] = biological target: Protein kinase C gamma type (Homo sapiens, UniProt P05129); test: Inhibition of protein kinase C gamma
Procedure, shortened: (§1)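 Recombinant human enzyme expressed by baculovirus in SF9 cells, then partially purified by homogenizing the pellet in Tris pH 8 detergent buffer, spinning, and running a DEAE column with a 0–500 mM NaCl gradient, with the peak pooled. The reaction was [γ-32P]ATP (30 μM) incorporation into histone IIIS (200 μg/mL) with phosphatidylserine, Ca2+/EGTA and Mg2+ in Hepes pH 7.5, run 10 min at 30 °C. It was stopped with TCA and counted on filters. No-lipid background was subtracted, and compounds were tested at 4, 43 and 218 μM.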

[5] = biological target: Protein kinase C delta type (Homo sapiens, UniProt Q05655); test: Inhibition of protein kinase C delta; procedure, shortened: as §1
Sequence of Protein kinase C delta type (Q05655 whole entry): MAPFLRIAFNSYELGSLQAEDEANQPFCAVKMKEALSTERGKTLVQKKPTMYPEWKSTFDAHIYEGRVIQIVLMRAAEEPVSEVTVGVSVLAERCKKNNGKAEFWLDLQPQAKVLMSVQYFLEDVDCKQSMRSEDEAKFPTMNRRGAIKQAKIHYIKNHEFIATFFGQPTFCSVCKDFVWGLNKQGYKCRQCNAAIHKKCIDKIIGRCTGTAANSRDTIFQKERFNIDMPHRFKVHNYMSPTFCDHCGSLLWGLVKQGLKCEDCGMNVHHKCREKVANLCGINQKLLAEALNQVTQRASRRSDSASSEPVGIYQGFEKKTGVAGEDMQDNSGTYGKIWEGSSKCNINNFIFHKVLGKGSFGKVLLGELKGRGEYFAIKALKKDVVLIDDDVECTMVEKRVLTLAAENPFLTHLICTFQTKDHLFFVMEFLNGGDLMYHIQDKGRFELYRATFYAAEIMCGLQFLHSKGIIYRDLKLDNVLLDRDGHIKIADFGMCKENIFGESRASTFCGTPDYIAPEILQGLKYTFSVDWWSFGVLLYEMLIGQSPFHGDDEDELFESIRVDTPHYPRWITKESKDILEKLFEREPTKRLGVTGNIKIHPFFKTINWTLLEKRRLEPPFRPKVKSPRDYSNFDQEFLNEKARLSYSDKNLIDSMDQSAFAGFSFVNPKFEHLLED

[6] = biological target: Protein kinase C alpha type (Homo sapiens, UniProt P17252); test: Inhibition of protein kinase C alpha

Row | Structure (SMILES) | IC50 [1] [µM] | IC50 [2] | pIC50 [3] | other results
1 | CCOC(=O)c1cc(OCc2ccccc2)c(OCc2ccccc2)c(OCc2ccccc2)c1-c1c(C(=O)OCC)cc(OCc2ccccc2)c(OCc2ccccc2)c1OCc1ccccc1 | > 272 | 50 µM and 96 µM and 75 µM | 4.72 | –
2 | COc1c(OCc2ccccc2)c(OCc2ccccc2)cc2c1-c1c(cc(OCc3ccccc3)c(OCc3ccccc3)c1OC)C[N+]1(C2)Cc2cc(OCc3ccccc3)c(OCc3ccccc3)c(OC)c2-c2c(cc(OCc3ccccc3)c(OCc3ccccc3)c2OC)C1 | > 272 | 87 µM | 4.82 | –
3 | COc1cc2c(c(OC)c1OC)-c1c(cc(OC)c(OC)c1OC)COC2 | – | > 218 µM | – | –
4 | c1ccc(COc2cc3c(c(OCc4ccccc4)c2OCc2ccccc2)-c2c(cc(OCc4ccccc4)c(OCc4ccccc4)c2OCc2ccccc2)COC3)cc1 | – | 180 µM | – | –
5 | BrCc1cc(OCc2ccccc2)c(OCc2ccccc2)c(OCc2ccccc2)c1-c1c(CBr)cc(OCc2ccccc2)c(OCc2ccccc2)c1OCc1ccccc1 | – | 103 µM | – | –
6 | COc1c(OCc2ccccc2)c(OCc2ccccc2)cc(CBr)c1-c1c(CBr)cc(OCc2ccccc2)c(OCc2ccccc2)c1OC | – | > 218 µM | – | –
7 | O=Cc1cc(OCc2ccccc2)c(OCc2ccccc2)c(OCc2ccccc2)c1-c1c(C=O)cc(OCc2ccccc2)c(OCc2ccccc2)c1OCc1ccccc1 | – | 131 µM | – | –
8 | COC(=O)c1cc(OCc2ccccc2)c(OCc2ccccc2)c(OCc2ccccc2)c1-c1c(C(=O)OC)cc(OCc2ccccc2)c(OCc2ccccc2)c1OCc1ccccc1 | – | 180 µM and 131 µM and > 218 µM | – | –
9 | c1ccc(COc2cc3c(c(OCc4ccccc4)c2OCc2ccccc2)-c2c(cc(OCc4ccccc4)c(OCc4ccccc4)c2OCc2ccccc2)C[N+]2(C3)Cc3cc(OCc4ccccc4)c(OCc4ccccc4)c(OCc4ccccc4)c3-c3c(cc(OCc4ccccc4)c(OCc4ccccc4)c3OCc3ccccc3)C2)cc1 | – | 131 µM | – | –
10 | COC(=O)c1cc(OCc2ccccc2)c(OCc2ccccc2)c(OC)c1-c1c(C(=O)OC)cc(OCc2ccccc2)c(OCc2ccccc2)c1OC | – | 97 µM | – | –
11 | COc1c(OCc2ccccc2)c(OCc2ccccc2)cc(C=O)c1-c1c(C=O)cc(OCc2ccccc2)c(OCc2ccccc2)c1OC | – | > 218 µM | – | –
12 | CCOC(=O)c1cc(OCc2ccccc2)c(OCc2ccccc2)c(OC)c1-c1c(C(=O)OCC)cc(OCc2ccccc2)c(OCc2ccccc2)c1OC | – | 94 µM | – | –
13 | CCCCCCCCCCCCC/C=C/[C@@H](O)[C@@H](N)CO [SPHINGOSINE] | 23 | 40 µM | – | –

Now from value to compound, other results behind:

Row | IC50 [1] [µM] | IC50 [2] | pIC50 [3] | Structure (SMILES) | other results
14 | – | > 218 µM | – | COC(=O)c1cc(O)c(O)c(O)c1-c1c(C(=O)OC)cc(O)c(O)c1O | –
15 | < 50 | 4 µM | < 3.66 | O=C1OCC2O[C@@H](O)C3OC(=O)c4cc(O)c(O)c(O)c4-c4c(cc(O)c(O)c4O)C(=O)OC3C2OC(=O)c2cc(O)c(O)c(O)c2-c2c1cc(O)c(O)c2O (stereo not given in full) | –
16 | 54 | 32 µM and 28 µM and 43 µM | 4.51 and 4.54 and < 3.66 | Oc1cc2c(c(O)c1O)-c1c(cc(O)c(O)c1O)COC2 | pIC50 [4]: 4.47 and 4.52; pIC50 [5]: 4.38 and 4.36; pIC50 [6]: 4.43
17 | < 50 | 3 µM | < 3.66 | O=C(O[C@@H]1OC2COC(=O)c3cc(O)c(O)c(O)c3-c3c(cc(O)c(O)c3O)C(=O)OC2C2OC(=O)c3cc(O)c(O)c(O)c3-c3c(cc(O)c(O)c3O)C(=O)OC21)c1cc(O)c(O)c(O)c1 (stereo not given in full) | –
18 | – | > 218 µM | – | CCOC(=O)c1cc(O)c(O)c(O)c1-c1c(C(=O)OCC)cc(O)c(O)c1O | –
19 | – | 98 µM | < 3.66 | COCc1cc(O)c(O)c(O)c1-c1c(COC)cc(O)c(O)c1O | pIC50 [4]: 4.30; pIC50 [6]: 4.37
20 | – | > 218 µM | – | COc1c(OCc2ccccc2)c(OCc2ccccc2)cc(CO)c1-c1c(CO)cc(OCc2ccccc2)c(OCc2ccccc2)c1OC | –
21 | > 272 | 70 µM and 55 µM and 88 µM | 4.68 | OCc1cc(OCc2ccccc2)c(OCc2ccccc2)c(OCc2ccccc2)c1-c1c(CO)cc(OCc2ccccc2)c(OCc2ccccc2)c1OCc1ccccc1 | –
22 | – | > 218 µM | – | OCc1cc(OCc2ccccc2)c(OCc2ccccc2)c(O)c1-c1c(CO)cc(OCc2ccccc2)c(OCc2ccccc2)c1O | –
23 | – | 20 µM | – | O=C(O[C@@H]1O[C@@H]2COC(=O)c3cc(O)c(O)c(O)c3-c3c(cc(O)c(O)c3O)C(=O)O[C@H]([C@H]1O)[C@@H]2O)c1cc(O)c(O)c(O)c1 [CORILAGIN] | –
24 | < 50 | 4 µM | < 3.66 | O=C(O[C@@H]1O[C@@H]2COC(=O)c3cc(O)c(O)c(O)c3-c3c(cc(O)c(O)c3O)C(=O)O[C@H]([C@H]1OC(=O)c1cc(O)c(O)c(O)c1)[C@@H]2OC(=O)c1cc(O)c(O)c(O)c1)c1cc(O)c(O)c(O)c1 [PUNICAFOLIN] | –
